Source: article PMC6392825 (ChemistryOpen, 2019)
Values after ≈ are worked out from the molar mass of the structure shown.

How the values were obtained:
HT‐29 [1] = experiment: Cell growth inhibition, protein content; type: cell-based; conditions: Homo sapiens, HT-29, 72 h, read-out: IC50 SRB
Procedure, shortened: (§1)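 Cell lines from ATCC, grown in DMEM+glutamax with 1% NEAA, 1% P/S and 10% FBS at 37 °C, 10% CO2. Seeded at 20000 cells/well for 24 h, then exposed to test compound (25 mM DMSO stock) for three days. Fixed with cold TCA for 1 h at 4 °C, stained 30 min with 0.4% SRB in 1% acetic acid, dissolved in 10 mM Tris, A490. Triplicate; IC50 given as mean ± SD combined with MTT data (n ≥ 3).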

EA.hy926 [2] = experiment: Cell growth inhibition, protein content; type: cell-based; conditions: Homo sapiens, EA.hy 926, 72 h, read-out: IC50 SRB
Procedure, shortened: as §1

Caco‐2 [3] = experiment: Intracellular ROS assay; type: cell-based; conditions: Homo sapiens, Caco-2, read-out: Intracellular ROS, percentage compared to the untreated control cells (ROS/SRB)
Procedure, shortened: (§2)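 Cells seeded at 20000/well and grown 24 h at 37 °C, 10% CO2, then treated with test compound at 10 and 1 μM in serum-free medium. NAC and doxorubicin served as controls. After a PBS wash, cells were loaded with 20 μM DCFH-DA for 30 min, washed, and held 1 h in phenol red-free DMEM. Fluorescence read at ex 485/em 535 nm and normalized to SRB in the same well. Reported as % of untreated control, n ≥ 3, two-tailed t-test with unequal variances.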

HepG2 [4] = experiment: Cell growth inhibition, protein content; type: cell-based; conditions: Homo sapiens, HepG2, 72 h, read-out: IC50 SRB
Procedure, shortened: as §1

EA.hy926 [5] = experiment: Cytotoxicity, mitochondrial activity; type: cell-based; conditions: Homo sapiens, EA.hy 926, 72 h, read-out: IC50 MTT
Procedure, shortened: (§3)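 Seeded at 20000 cells/well in DMEM and grown 24 h at 37 °C, 10% CO2. Medium was then replaced with serum-free medium holding test compound (25 mM DMSO stock) at various concentrations for 72 h, in triplicate; doxorubicin was the positive control. MTT (5 mg/mL stock in PBS) added for 2 h, formazan dissolved in DMSO, A570. IC50 derived from % surviving cells, reported as mean ± SD combined with SRB data.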

Caco‐2 [6] = experiment: Cytotoxicity, mitochondrial activity; type: cell-based; conditions: Homo sapiens, Caco-2, 72 h, read-out: IC50 MTT
Procedure, shortened: as §3

EA.hy926 [7] = experiment: Intracellular ROS assay; type: cell-based; conditions: Homo sapiens, EA.hy 926, read-out: Intracellular ROS, percentage compared to the untreated control cells (ROS/SRB)
Procedure, shortened: as §2

HT‐29 [8] = experiment: Intracellular ROS assay; type: cell-based; conditions: Homo sapiens, HT-29, read-out: Intracellular ROS, percentage compared to the untreated control cells (ROS/SRB)
Procedure, shortened: as §2

HT‐29 [9] = experiment: Cytotoxicity, mitochondrial activity; type: cell-based; conditions: Homo sapiens, HT-29, 72 h, read-out: IC50 MTT
Procedure, shortened: as §3

HepG2 [10] = experiment: Intracellular ROS assay; type: cell-based; conditions: Homo sapiens, HepG2, read-out: Intracellular ROS, percentage compared to the untreated control cells (ROS/SRB)
Procedure, shortened: as §2

[11] = Chemical antioxidant capacity, FRAP assay
Caco‐2 [12] = experiment: Cell growth inhibition, protein content; type: cell-based; conditions: Homo sapiens, Caco-2, 72 h, read-out: IC50 SRB
Procedure, shortened: as §1

HepG2 [13] = experiment: Cytotoxicity, mitochondrial activity; type: cell-based; conditions: Homo sapiens, HepG2, 72 h, read-out: IC50 MTT
Procedure, shortened: as §3

[14] = Water solubility, shake flask method, 0.1 M phosphate buffer pH 6.8; type: physicochemical; conditions: 37 °C, pH 6.8, aqueous buffer, thermodynamic from solid

| Compound | IC50 (HT‐29 [1]) [µM] | IC50 (EA.hy926 [2]) [µM] | activity at 1 µM (Caco‐2 [3]) [%] | activity at 10 µM (Caco‐2 [3]) [%] | IC50 (HepG2 [4]) [µM] | IC50 (EA.hy926 [5]) [µM] | IC50 (Caco‐2 [6]) [µM] | activity at 1 µM (EA.hy926 [7]) [%] | activity at 10 µM (EA.hy926 [7]) [%] | activity at 1 µM (HT‐29 [8]) [%] | activity at 10 µM (HT‐29 [8]) [%] | IC50 (HT‐29 [9]) [µM] | activity at 1 µM (HepG2 [10]) [%] | activity at 10 µM (HepG2 [10]) [%] | FRAP (Trolox equivalent per μM) [11] [Trolox equivalent per μM] | FRAP (curcumin equivalent per μM) [11] | IC50 (Caco‐2 [12]) [µM] | IC50 (HepG2 [13]) [µM] | solubility at 90 min [14] [µM] | solubility at 24 h [14] [µM] |
| --- | --- | --- | --- | --- | --- | --- | --- | --- | --- | --- | --- | --- | --- | --- | --- | --- | --- | --- | --- | --- |
| O=C(/C=C(O)/C=C/c1ccncc1)/C=C/c1c[nH]c2ccccc12 [3 i, (1E,4Z,6E)‐5‐Hydroxy‐1‐(1H‐indol‐3‐yl)‐7‐(pyridin‐4‐yl)hepta‐1,4,6‐trien‐3‐one] | 64.2 ± 2.76 | > 75 | 101 ± 5.1 | 89.7 ± 8.9 | > 75 | 34.9 ± 1.3 | 47.1 ± 1.6 | 106 ± 10.5 | 119 ± 2.9 | 73.3 ± 7.8 | 73.6 ± 5.3 | 42 ± 1 | 125 ± 12 | 147 ± 12.8 | 0.19 | 0.18 curcumin equivalent per μM | 29.8 ± 2.3 | 48.5 ± 1.7 | 7.8 ± 0.1 (≈ 2.47 µg/mL) | 7.7 ± 0.6 (≈ 2.44 µg/mL) |
| O=C(/C=C(O)/C=C/c1ccccn1)/C=C/c1c[nH]c2ccccc12 [3 j, (1E,4Z,6E)‐5‐Hydroxy‐1‐(1H‐indol‐3‐yl)‐7‐(pyridin‐2‐yl)hepta‐1,4,6‐trien‐3‐one] | 46 ± 3 | 3.7 ± 0.2 | 98.2 ± 2.6 | 84.9 ± 7 | 34 ± 2.8 | 1.4 ± 0.2 | 35.5 ± 0.4 | 90.8 ± 2.4 | 111 ± 3.5 | 114 ± 15.5 | 102 ± 6.4 | 33.8 ± 3.5 | 92.6 ± 6.5 | 96.6 ± 5.9 | 0.16 | 0.15 curcumin equivalent per μM | 40.2 ± 1.9 | 38.9 ± 0.8 | 10.7 ± 0.4 (≈ 3.39 µg/mL) | 7.9 ± 0.2 (≈ 2.5 µg/mL) |
| O=C(/C=C(O)/C=C/c1ccc2ccccc2n1)/C=C/c1c[nH]c2ccccc12 [3 k, (1E,4Z,6E)‐5‐Hydroxy‐1‐(1H‐indol‐3‐yl)‐7‐(quinolin‐2‐yl)hepta‐1,4,6‐trien‐3‐one] | 43.8 ± 0.9 | 53.2 ± 1.3 | 162 ± 21.7 | 168 ± 28.1 | 54.1 ± 1 | 38.3 ± 1.7 | 44.7 ± 2.1 | 120 ± 9.2 | 126 ± 5.6 | 112 ± 10.8 | 116 ± 7.1 | 42 ± 2 | 156 ± 13 | 197 ± 24.6 | 0.20 | 0.19 curcumin equivalent per μM | 47.5 ± 0.2 | 56.2 ± 1.6 | 8.1 ± 0.1 (≈ 2.97 µg/mL) | 9.6 ± 0.8 (≈ 3.52 µg/mL) |
| O=C(/C=C(O)/C=C/c1ccc[nH]1)/C=C/c1c[nH]c2ccccc12 [3 l, (1E,4Z,6E)‐5‐Hydroxy‐1‐(1H‐indol‐3‐yl)‐7‐(1H‐pyrrol‐2‐yl)hepta‐1,4,6‐trien‐3‐one] | 10 ± 0.1 | 4.2 ± 0.3 | 410 ± 31.9 | 767.2 ± 4.1 | 9.8 ± 0.3 | 3.3 ± 0.1 | 6.5 ± 0.2 | 438 ± 46.1 | 826 ± 22.7 | 152 ± 8.8 | 558 ± 96.3 | 10.5 ± 0.1 | 600 ± 61.8 | 998 ± 60.2 | 0.29 | 0.27 curcumin equivalent per μM | 10.1 ± 0.5 | 16.5 ± 0.4 | 12.2 ± 0.3 (≈ 3.71 µg/mL) | 12 ± 0.7 (≈ 3.65 µg/mL) |
